Data as given in ChEMBL document CHEMBL3608272, “Design, synthesis and anticancer properties of novel oxa/azaspiro[4,5]trienones as potent apoptosis inducers through mitochondrial disruption” (2015).
The source made the active and inactive calls. No cut-off for these calls is given here.

Experiments:
DU-145 = experiment: Anti-proliferative activity against human DU145 cells incubated for 48 hrs by SRB assay; format: functional; conditions: DU-145, 48 h
How it was run: (§1)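 SRB assay. Cells in DMEM with 10% FBS were seeded and grown 24 h at 37 °C in CO2. Compounds were diluted from a 10 mM DMSO stock to 1, 5 and 10 µM, with DMSO at most 0.1%, and exposed 48 h. Cells were fixed with 10% TCA for 60 min at 4 °C and stained 20 min at room temperature with 0.4% SRB in 1% acetic acid. Dye was eluted with 10 mM trizma base and absorbance read at 540 nm. Run in triplicate; GI50 given as mean ± SD of three determinations.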

MCF7 [1] = experiment: Anti-proliferative activity against human MCF7 cells incubated for 48 hrs by SRB assay; format: functional; conditions: MCF7, 48 h; how it was run: as §1
A549 = experiment: Anti-proliferative activity against human A549 cells incubated for 48 hrs by SRB assay; format: functional; conditions: A549, 48 h
HepG2 = experiment: Anti-proliferative activity against human HepG2 cells incubated for 48 hrs by SRB assay; format: functional; conditions: HepG2, 48 h; how it was run: as §1
MCF7 [2] = experiment: Reduction in mitochondrial membrane potential in human MCF7 cells at 0.5 and 1 uM incubated for 48 hrs by JC1 dye staining based flow cytometry; format: functional, cell-based
How it was run: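 MCF-7 cells (1 × 10^6 per well) in six-well plates were treated 48 h, trypsinized, washed in PBS and stained with 5 µg/mL JC-1 for 15 min at 37 °C. Cells were rinsed three times, resuspended in prewarmed medium and analysed by flow cytometry in the FL1 and FL2 channels.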

MCF7 [3] = experiment: Induction of ROS generation in human MCF7 cells at 1 uM incubated for 48 hrs by DCFDA dye based flow cytometry (reference value: 1.2%); format: functional
MCF7 [4] = experiment: Induction of apoptosis in human MCF7 cells assessed as early apoptotic cells levels at 0.5 uM incubated for 48 hrs by Annexin V-FITC and propidium iodide staining based flow cytometry (reference value: 3.57%); format: functional
MCF7 [5] = experiment: Induction of cell cycle arrest in human MCF7 cells assessed as accumulation at G2/M phase at 0.5 uM incubated for 48 hrs by propidium iodide staining based flow cytometry (reference value: 11.98%); format: functional
How it was run: (§2)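 MCF-7 cells were treated 48 h, harvested, washed in PBS, fixed in ice-cold 70% ethanol and stained with propidium iodide. Phase distribution was measured by flow cytometry and compared with untreated cells.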

MCF7 [6] = experiment: Induction of cell cycle arrest in human MCF7 cells assessed as accumulation at S phase at 1 uM incubated for 48 hrs by propidium iodide staining based flow cytometry (reference value: 0.99%); format: functional; how it was run: as §2
MCF7 [7] = experiment: Induction of cell cycle arrest in human MCF7 cells assessed as accumulation at G0/G1 phase at 0.5 uM incubated for 48 hrs by propidium iodide staining based flow cytometry (reference value: 77.79%); format: functional; how it was run: as §2
MCF7 [8] = experiment: Induction of cell cycle arrest in human MCF7 cells assessed as accumulation at sub G1 phase at 0.5 uM incubated for 48 hrs by propidium iodide staining based flow cytometry (reference value: 2.75%); format: functional; how it was run: as §2
MCF7 [9] = experiment: Induction of apoptosis in human MCF7 cells assessed as late apoptotic cells levels at 0.5 uM incubated for 48 hrs by Annexin V-FITC and propidium iodide staining based flow cytometry (reference value: 3.08%); format: functional
MCF7 [10] = experiment: Induction of apoptosis in human MCF7 cells assessed as viable cells levels at 1 uM incubated for 48 hrs by Annexin V-FITC and propidium iodide staining based flow cytometry (reference value: 92.5%); format: functional
MCF7 [11] = experiment: Induction of apoptosis in human MCF7 cells assessed as induction of caspase-9 activity at 1 uM incubated for 48 hrs by ELISA method relative to control; format: functional
How it was run: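 MCF-7 cells were treated for 48 h, pelleted, washed in PBS and lysed for 15 min. After centrifugation at 20,000 rpm for 15 min, caspase-9 activity in the supernatant was measured with a kit ELISA and expressed relative to untreated control. Mean ± SD of two experiments run in triplicate.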

MCF7 [12] = experiment: Induction of cell cycle arrest in human MCF7 cells assessed as accumulation at S phase at 0.5 uM incubated for 48 hrs by propidium iodide staining based flow cytometry (reference value: 0.99%); format: functional; how it was run: as §2
MCF7 [13] = experiment: Induction of cell cycle arrest in human MCF7 cells assessed as accumulation at G0/G1 phase at 1 uM incubated for 48 hrs by propidium iodide staining based flow cytometry (reference value: 77.79%); format: functional; how it was run: as §2
MCF7 [14] = experiment: Induction of apoptosis in human MCF7 cells assessed as viable cells levels at 0.5 uM incubated for 48 hrs by Annexin V-FITC and propidium iodide staining based flow cytometry (reference value: 92.5%); format: functional
MCF7 [15] = experiment: Induction of cell cycle arrest in human MCF7 cells assessed as accumulation at sub G1 phase at 1 uM incubated for 48 hrs by propidium iodide staining based flow cytometry (reference value: 2.75%); format: functional; how it was run: as §2
MCF7 [16] = experiment: Induction of cell cycle arrest in human MCF7 cells assessed as accumulation at G2/M phase at 1 uM incubated for 48 hrs by propidium iodide staining based flow cytometry (reference value: 11.98%); format: functional; how it was run: as §2
MCF7 [17] = experiment: Induction of apoptosis in human MCF7 cells assessed as reduction in Bcl2 protein levels at 1 uM incubated for 48 hrs by Western blot method; format: functional, cell-based
How it was run: (§3)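 MCF-7 cells were treated for 48 h and lysed in ice-cold RIPA buffer with PMSF, aprotinin, leupeptin, pepstatin and NaF. Protein was quantified by Bradford, and 50 µg per lane was run on 12% SDS-PAGE and transferred to PVDF. Membranes were blocked 2 h in TBST with 5% blocking powder, probed with primary antibody overnight and HRP secondary for 1 h at room temperature, then detected by chemiluminescence.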

MCF7 [18] = experiment: Induction of apoptosis in human MCF7 cells assessed as increase in p53 protein levels at 1 uM incubated for 48 hrs by Western blot method; format: functional, cell-based; how it was run: as §3
MCF7 [19] = experiment: Induction of apoptosis in human MCF7 cells assessed as increase in p21 protein levels at 1 uM incubated for 48 hrs by Western blot method; format: functional, cell-based; how it was run: as §3
MCF7 [20] = experiment: Induction of apoptosis in human MCF7 cells assessed as necrotic cells levels at 1 uM incubated for 48 hrs by Annexin V-FITC and propidium iodide staining based flow cytometry (reference value: 0.86%); format: functional
MCF7 [21] = experiment: Induction of apoptosis in human MCF7 cells assessed as early apoptotic cells levels at 1 uM incubated for 48 hrs by Annexin V-FITC and propidium iodide staining based flow cytometry (reference value: 3.57%); format: functional
MCF7 [22] = experiment: Induction of apoptosis in human MCF7 cells assessed as increase in p27 protein levels at 1 uM incubated for 48 hrs by Western blot method; format: functional, cell-based; how it was run: as §3
MCF7 [23] = experiment: Induction of ROS generation in human MCF7 cells at 0.5 uM incubated for 48 hrs by DCFDA dye based flow cytometry (reference value: 1.2%); format: functional
MCF7 [24] = experiment: Induction of apoptosis in human MCF7 cells assessed as late apoptotic cells levels at 1 uM incubated for 48 hrs by Annexin V-FITC and propidium iodide staining based flow cytometry (reference value: 3.08%); format: functional
MCF7 [25] = experiment: Induction of apoptosis in human MCF7 cells assessed as necrotic cells levels at 0.5 uM incubated for 48 hrs by Annexin V-FITC and propidium iodide staining based flow cytometry (reference value: 0.86%); format: functional
MCF7 [26] = experiment: Induction of apoptosis in human MCF7 cells assessed as increase in Bax protein levels at 1 uM incubated for 48 hrs by Western blot method; format: functional, cell-based; how it was run: as §3

How did the GI50 (DU-145) turn out when `CN1C(=O)C(c2ccc(C(F)(F)F)cc2)=C(c2ccccc2)C12C=CC(=O)C=C2` was run?
Its GI50 is 17.6 µM.

What about the GI50 (MCF7 [1]) of the same molecule?
The GI50 was 8.1 µM.

What about the GI50 (A549) of the same molecule?
The GI50 was 30.3 µM.

What about the GI50 (HepG2) of the same molecule?
Its GI50 is 13.7 µM.

How did the GI50 (DU-145) turn out when `O=C1C=CC2(C=C1)OC(=O)C(c1ccc(O)cc1)=C2c1ccccc1` was run?
The GI50 was 2.7 µM.

And the GI50 (MCF7 [1])?
The GI50 was 3.4 µM.

And the GI50 (A549)?
Its GI50 is 6.2 µM.

What about the GI50 (HepG2) of the same molecule?
Its GI50 is 3.5 µM.

`CN1C(=O)C(c2cccc3ccccc23)=C(c2ccccc2)C12C=CC(=O)C=C2` was tested. Which GI50 (DU-145) did it give?
The GI50 was 6.3 µM.

What about the GI50 (MCF7 [1]) of the same molecule?
The GI50 was 2.4 µM.

What about the GI50 (A549) of the same molecule?
The GI50 was 17.3 µM.

And the GI50 (HepG2)?
Its GI50 is 6.12 µM.

Which GI50 (DU-145) does the source give for `COc1ccc(C2=C(c3ccccc3)C3(C=CC(=O)C=C3)N(C)C2=O)cc1` here?
The GI50 was 55.7 µM.

What about the GI50 (MCF7 [1]) of the same molecule?
Its GI50 is 45.4 µM.

What about the GI50 (A549) of the same molecule?
The GI50 was 98 µM.

What about the GI50 (HepG2) of the same molecule?
Its GI50 is 61.7 µM.

With `CN1C(=O)C(c2ccc(C=O)s2)=C(c2ccccc2)C12C=CC(=O)C=C2` as the molecule, how does the GI50 (DU-145) read?
Its GI50 is 8.2 µM.

And the GI50 (MCF7 [1])?
The GI50 was 3.6 µM.

And the GI50 (A549)?
Its GI50 is 16.6 µM.

And the GI50 (HepG2)?
Its GI50 is 13.9 µM.

Which GI50 (DU-145) does the source give for `CC/C(=C(\c1ccccc1)c1ccc(OCCN(C)C)cc1)c1ccccc1` [TAMOXIFEN] here?
Its GI50 is 19.3 µM.

And the GI50 (MCF7 [1])?
Its GI50 is 8 µM.

And the GI50 (A549)?
Its GI50 is 24.4 µM.

Which GI50 (DU-145) does the source give for `COc1ccc(C2=C(c3ccccc3)C3(C=CC(=O)C=C3)N(C)C2=O)c(OC)c1` here?
Its GI50 is 62.7 µM.

And the GI50 (MCF7 [1])?
The GI50 was 71.7 µM.

What about the GI50 (A549) of the same molecule?
The GI50 was 101 µM.

And the GI50 (HepG2)?
Its GI50 is 69.1 µM.

Which results are given for `O=Cc1ccc(C2=C(c3ccccc3)C3(C=CC(=O)C=C3)OC2=O)s1`?
GI50 (DU-145): 4 µM; GI50 (MCF7 [1]): 3.4 µM; GI50 (A549): 4.6 µM; GI50 (HepG2): 2.6 µM

What does the source list for `O=C1C=CC2(C=C1)OC(=O)C(c1ccc([N+](=O)[O-])cc1)=C2c1ccccc1`?
inhibition (MCF7 [2]): Active; Activity (MCF7 [3]): 78.5%; Activity (MCF7 [4]): 5.87%; GI50 (DU-145): 1.9 µM; GI50 (MCF7 [1]): 1 µM; Activity (MCF7 [5]): 3.35%; Activity (MCF7 [6]): 1.75%; Activity (MCF7 [7]): 84.21%; Activity (MCF7 [8]): 4.38%; Activity (MCF7 [9]): 6.76%; GI50 (A549): 4 µM; Activity (MCF7 [10]): 57.24%; fold change (FC) (MCF7 [11]): 2; Activity (MCF7 [12]): 0.34%; Activity (MCF7 [13]): 89.15%; Activity (MCF7 [14]): 85.41%; Activity (MCF7 [15]): 3.69%; Activity (MCF7 [16]): 0.76%; Activity (MCF7 [17]): Active; Activity (MCF7 [18]): Active; Activity (MCF7 [19]): Active; Activity (MCF7 [20]): 3.77%; Activity (MCF7 [21]): 10.13%; Activity (MCF7 [22]): Active; Activity (MCF7 [23]): 30.4%; GI50 (HepG2): 1.5 µM; Activity (MCF7 [24]): 28.87%; Activity (MCF7 [25]): 1.96%; Activity (MCF7 [26]): Active

What does the source list for `CN1C(=O)C(c2ccoc2)=C(c2ccccc2)C12C=CC(=O)C=C2`?
GI50 (DU-145): 91.2 µM; GI50 (MCF7 [1]): 52.7 µM; GI50 (A549): 126 µM; GI50 (HepG2): 62.8 µM

For `O=C1C=CC2(C=C1)OC(=O)C(c1ccc(C(=O)O)cc1)=C2c1ccccc1`, which GI50 (DU-145) is on record?
Its GI50 is 4.8 µM.

What about the GI50 (MCF7 [1]) of the same molecule?
Its GI50 is 3.5 µM.

And the GI50 (A549)?
Its GI50 is 6.3 µM.

What about the GI50 (HepG2) of the same molecule?
Its GI50 is 6.3 µM.

Which GI50 (DU-145) does the source give for `CN1C(=O)C(c2ccccc2)=C(c2ccccc2)C12C=CC(=O)C=C2` here?
The GI50 was 15.5 µM.

What about the GI50 (MCF7 [1]) of the same molecule?
The GI50 was 8.2 µM.

And the GI50 (A549)?
The GI50 was 22.5 µM.

What about the GI50 (HepG2) of the same molecule?
The GI50 was 9.2 µM.
